Results published in paper PMC3294036 (Nature structural & molecular biology, 2012).

What was measured:
CN = conditions: cited from earlier work; for Kd: read-out: Kd for CN, natural recognition sites
[1] = test system: NFAT3 (NFATc4) nuclear translocation in hippocampal neurons; experiment: NFAT translocation assay after KCl depolarization; type: cell-based, rat; conditions: full-length AKAP79 expressed after AKAP150 RNAi; 3-min 90 mM KCl
[2] = test system: CN-YFP / AKAP79-YFP mobility in rat hippocampal neuron dendritic spines; experiment: FRAP microscopy in single dendritic spines; type: cell-based; conditions: wildtype AKAP79-YFP in dendritic spines, single exponential fit
calcineurin (CN) [3] = target: calcineurin (CN) (UniProt Q08209); experiment: Calcineurin-AKAP79 competitive binding assay; design: species or system human; conditions: for Ki: read-out: estimated Ki, competition with fluorescent PVIVIT peptide for binding to CN, GST-AKAP79(333–348) fusion proteins (14mer), representative of three experiments
Chain of calcineurin (CN) (Q08209 1-381): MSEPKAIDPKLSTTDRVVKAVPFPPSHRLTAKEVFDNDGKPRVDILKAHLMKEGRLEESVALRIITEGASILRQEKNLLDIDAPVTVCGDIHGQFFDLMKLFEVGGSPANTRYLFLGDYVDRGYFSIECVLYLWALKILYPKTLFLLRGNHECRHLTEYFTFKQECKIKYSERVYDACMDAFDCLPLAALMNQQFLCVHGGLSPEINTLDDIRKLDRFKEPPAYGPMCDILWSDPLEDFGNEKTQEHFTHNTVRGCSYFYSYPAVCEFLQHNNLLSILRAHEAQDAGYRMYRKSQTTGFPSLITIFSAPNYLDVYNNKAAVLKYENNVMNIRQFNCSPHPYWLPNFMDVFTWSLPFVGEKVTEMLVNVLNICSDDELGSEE
Chain of calcineurin (CN) (P63098 16-170 partner): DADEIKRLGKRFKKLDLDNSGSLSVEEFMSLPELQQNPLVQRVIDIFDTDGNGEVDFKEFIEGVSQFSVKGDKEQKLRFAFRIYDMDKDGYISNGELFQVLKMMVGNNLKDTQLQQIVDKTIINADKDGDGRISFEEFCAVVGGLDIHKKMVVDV

calcineurin (CN) [4] = target: calcineurin (CN) (UniProt Q08209); type: binding, human; conditions: 36 °C
Outline: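 ATTO 425-labeled AKAP79(333–408) donor (100 nM) was complexed with tetramethylrhodamine-labeled CN acceptor. The preformed complex was mixed in a stopped-flow instrument with 100 µM (final) unlabeled PVIVIT to block rebinding, at room temperature or 36 °C. Dissociation was followed as the fall in FRET signal, fitted as a single exponential; half-time was taken from the rate (n = 4).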

Substance | Kd (CN) [µM] | rescue of NFAT nuclear translocation [1] | other results
PSIRIT | ~25 | – | –
PPAIIIA | – | as efficiently as wildtype AKAP79 | –
wildtype AKAP79: full-length RNAi-resistant human AKAP79 (YFP- or CFP-tagged) expressed in rat hippocampal neurons | – | rescued NFAT nuclear translocation | mobile fraction of AKAP79-YFP (maximal percent recovery) [2]: 61.8 ± 0.6%
PVIAVN | 250 | – | –
PQIIIS | 5 | – | –
PIAIIIA | – | somewhat less efficiently | –
PSIQIT | ~25 | – | –
PRIEIA | – | – | shift in Kd caused by PRIEIT>PRIEIA substitution in NFAT1 (CN): 10 fold
AIAIIIT | – | – | Ki (calcineurin (CN) [3]): 3.7 µM
PAAIIIT | – | – | Ki (calcineurin (CN) [3]): 47 µM
PPAIIIT | – | completely unable to rescue signaling | fold stronger binding to CN than wildtype AKAP79 (calcineurin (CN) [3]; GST fusion proteins displacing labeled PVIVIT): ~ 4 fold; half-time of dissociation (calcineurin (CN) [4]; corresponding to mean dissociation rate): ~ 163 ms; mean dissociation rate (calcineurin (CN) [4]; preformed complex mixed with excess unlabelled PVIVIT, mean of n = 4): 4.24 s⁻¹
PRIEIT | ~25 | – | –
